From PubChem
Shown are actives, neighbours in structure and some others; about 2% of the full set was active somewhere.
TROY NFkB inh – TROY signaling inhibition; Q293 LMP1-TROYcd NF-kB luciferase reporter, 4 h; inhibition, % at 10 µM; 360,000 tested, 0.98% active; AID 1347056;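 active means compounds whose plate-normalised and pattern-corrected inhibition of the luciferase reporter signal at the single screening dose is 50% or more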
LMP1 NFkB inh – inhibitors of Epstein-Barr LMP1-induced NF-kappaB reporter; LMP1-induced NF-kappaB luciferase reporter cells, luminescence; inhibition, % at 12.5 µM; 350,000 tested, 0.69% active; in the data active means inhibition above about 41%;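 further: 0% = neutral control wells and 100% = reference inhibitor control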
NR2E3 ag-1 – agonists of human NR2E3 nuclear receptor; Q9Y5X4; CHO-S Gal4-NCOR/VP16-NR2E3 two-hybrid, luciferase; inhibition of corepressor binding, % at 3.98 µM; 360,000 tested, 0.35% active; AID 602229;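 active means inhibition above the mean of all tested compounds plus 3 SD, cut at about 70% in these data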;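 further: 0% = DMSO with NR2E3 transfected cells and 100% = cells lacking NR2E3 construct; higher means lower luciferase signal from less NR2E3 corepressor binding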
NR2E3 ag-2 – agonists of human nuclear receptor NR2E3; Q9Y5X4; GST-NR2E3/biotin-RetCOR TR-FRET, 1536-well; inhibition of corepressor binding, % at 4.78 µM; 320,000 tested, 0.12% active; AID 2300;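 active means percent inhibition above the cutoff of mean plus 3 SD of all tested compounds, set per screening campaign, cut at about 20% in these data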;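 further: 0% = DMSO wells and 100% = biotin wells as full block of FRET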
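Material: NR2E3–RetCOR corepressor complex / Incubation: Compound–protein incubation for 5 h at 4 °C / Dosing: compound at 4.8 µM, single dose / Detection: time-resolved FRET / Benchmarks: high control biotin, low control 0.6% DMSO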
HIF act – HIF pathway transcriptional activation. activation, % at 7.5 µM (by protocol). 300,000 tested, 0.32% active. U2OS HRE-luciferase reporter, luminescence; normalized: DMSO 0%, desferrioxamine 100%;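 active means mean activation of at least 10% of the iron chelator positive control signal, with at least half of replicates also reaching 10%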
NR2E3 ag confirm – confirmation of human NR2E3 nuclear receptor agonists; shares compounds with NR2E3 ag-2; cell-free NR2E3 corepressor release, TR-FRET, 5 h; activation (reported as inhibition), % at 3.98 µM; 360 tested, 39% active; in the data active means activation above about 20%
PPARg-NCOR2 ctr – releases PPARgamma from NCOR2 in NR2E3 counter-screen. 360 tested, 45% active. AID 504787. TR-FRET PPARg-NCOR2 coregulator interaction, biochemical. shares compounds with NR2E3 ag-2. inhibition, % at 3.98 µM; in the data active means inhibition above about 20%;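 further: 0% = DMSO vehicle and 100% = wells without protein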
* hit, by the source's call; nt = no result shown.

SMILES | TROY NFkB inh | LMP1 NFkB inh | NR2E3 ag-1 | NR2E3 ag-2 | HIF act | NR2E3 ag confirm | PPARg-NCOR2 ctr
COc1ccc(S(=O)(=O)N2CCC(C(=O)NC3CC3)CC2)cc1 | 3 | 4 | -10 | 1 | 0 | nt | nt
CN(C)S(=O)(=O)c1cc(NC(=O)CSc2nn(-c3ccc(Cl)cc3)c(=S)s2)ccc1Cl | 41 | 22 | -12 | 3 | 0 | nt | nt
CC1CCN(C(=O)c2ncn3c2c(=O)[nH]c2ccc(Br)cc23)CC1 | -14 | 3 | 3 | nt | nt | nt | nt
COc1ccccc1N1CCN(C(=O)CN(C)S(=O)(=O)c2ccc(C)cc2)CC1 | 3 | 1 | -24 | nt | nt | nt | nt
O=C(C1=C(O)C(=O)N(CCN2CCOCC2)C1c1cccc(F)c1)c1cc2ccccc2o1 (stereo not drawn) | -7 | 0 | -13 | 33* | 0 | 20* | 25*
COc1cccc2cc(C(=O)C3=C(O)C(=O)N(c4cc(C)on4)C3c3cccs3)oc12 (stereo not drawn) | -46 | 3 | -10 | 33* | 1 | 36* | 42*
N#CC(C#N)=C1NC(N)=C(C#N)C(c2ccccc2)=C1C#N | 14 | 2 | -42 | 48* | -1 | 45* | 40*
COC(=O)c1sc(NC(=S)NNC(=O)c2c(Br)c(C)nn2C)c(C(=O)OC)c1C | 26 | -8 | -2 | 62* | -1 | 9 | 5
Cc1c(N2C(=O)c3ccc(Br)cc3C2=O)c(=O)n(-c2ccccc2)n1C | -7 | -4 | -7 | 4 | -1 | nt | nt
COc1cccc2cc(C(=O)C3=C(O)C(=O)N(CCN4CCOCC4)C3c3cccc(Cl)c3)oc12 (stereo not drawn) | 7 | 3 | -10 | 28* | 0 | 13 | 17
CC(C)C(=O)N1CCCC1(C)C(=O)Nc1ccc(-n2cccc2)cc1 (stereo not drawn) | 6 | nt | 20 | nt | nt | nt | nt
CCCOc1cccc(C2C(C(=O)c3cc4ccccc4o3)=C(O)C(=O)N2c2cc(C)on2)c1 (stereo not drawn) | -14 | 2 | -9 | 24* | -1 | 34* | 36*
CCOC(=O)c1sc2nc(N3CCOCC3)c3c(c2c1N)CC(C(C)C)OC3 (stereo not drawn) | -7 | 0 | -37 | 1 | 0 | nt | nt
CCCCCCCCN1C(=O)[C@H](CC(=O)N2CCN(C(=O)c3ccco3)CC2)C[C@@]2(C(=O)OC)CCCCC=C12 | 13 | nt | 2 | nt | nt | nt | nt
O=C(O)c1ccc(NC(=O)C(c2ccccc2)c2ccccc2)cc1 | -4 | 8 | 8 | 1 | 1 | nt | nt
Cc1ccc(S(=O)(=O)N2CCCOC2CNC(=O)C(=O)NCc2ccccn2)cc1 (stereo not drawn) | 7 | 4 | 8 | 4 | 0 | nt | nt
O=C(O[C@@H]1OC2COC(=O)c3cc(O)c(O)c(O)c3-c3c(cc(O)c(O)c3O)C(=O)O[C@@H]([C@H]1O)[C@@H]2O)c1cc(O)c(O)c(O)c1 | -20 | -9 | -5 | 24* | 0 | 14 | -6
Cc1c2cc(O)c(=O)cc-2oc2cc(O)c(O)cc12 | -4 | 2 | -15 | 40* | 0 | 20* | -14
COc1cccc(OC)c1C(=O)Nc1ccc2c(c1)OCCO2 | -6 | -5 | -9 | 1 | 0 | nt | nt
O=C(Nc1nc(-c2cccs2)c(C(=O)C(F)(F)F)s1)c1ccco1 | 14 | 5 | -6 | 30* | 0 | 34* | 32*
O=C(CCCN1C(=O)/C(=C/c2cccs2)SC1=S)Nc1cccc(O)c1 | 21 | 5 | 14 | 0 | -1 | nt | nt
CCc1ccc2oc(-c3cc(N)ccc3O)nc2c1 | 45 | -63 | -132 | 2 | 1 | nt | nt
CCCCNC(=O)C1(C)CCN1C(=O)c1csnn1 (stereo not drawn) | -7 | nt | 3 | nt | nt | nt | nt
CCOC(=O)[C@@H](C)N(Cc1ccc(OC)cc1)S(=O)(=O)N(Cc1ccccc1)[C@H](C(=O)OC)C(C)C | 4 | 11 | -5 | 4 | nt | nt | nt
Cc1cc(-c2ccncc2)n2ncc(-c3ccccc3)c2n1 | -24 | nt | -150 | nt | nt | nt | nt
SMILES | TROY NFkB inh | LMP1 NFkB inh | NR2E3 ag-1 | NR2E3 ag-2 | HIF act | NR2E3 ag confirm | PPARg-NCOR2 ctr
COc1ccc(-c2c(C)sc(NC(=O)c3ccnn3C)c2C#N)cc1 | 1 | 14 | -8 | 30* | 0 | 9 | 21*
CN(CC(=O)NCCc1ccccc1)Cc1ccco1 | 10 | -17 | -40 | 2 | 2 | nt | nt
CN1CCc2c(sc(NC(=O)c3cc(Cl)sc3Cl)c2C(N)=O)C1 | -35 | nt | -24 | 0 | 1 | nt | nt
O=S(=O)(Nc1nc2cc3c(cc2nc1Cl)OCCO3)c1ccccc1 | -27 | -4 | -17 | 30* | -1 | 11 | 14
Cc1ccc(NC(=O)COC(=O)C2=NNC(=O)CC2)c(Br)c1 | 0 | -5 | 3 | nt | nt | nt | nt
c1coc(-c2nc(-c3ccco3)c(-c3ccco3)nc2-c2ccco2)c1 | 4 | -4 | -2 | 42* | -1 | -3 | -5
C=CCNC(=S)NN=C1CCC(c2ccccc2)CC1 (stereo not drawn) | 2 | -6 | -39 | -1 | 0 | nt | nt
CC(=O)Nc1cccc(-c2ccnc3c2CC(C)(C(=O)NCC2CC2)O3)c1 (stereo not drawn) | 15 | nt | -17 | nt | nt | nt | nt
N#CCC(N)=C(C#N)C#N | -1 | 4 | -27 | 26* | 0 | 0 | 8
CCN(CC(=O)NC(C)(C)C)Cc1nc2c(Br)cc(Br)cc2c(=O)[nH]1 | 34 | -8 | -6 | 22* | 0 | 33* | 29*
CNC(=O)OCc1nc(SC2CCCCO2)n(C)c1COC(=O)NC (stereo not drawn) | -12 | nt | -12 | nt | nt | nt | nt
CCCCOc1ccc(-c2c(C(=O)Nc3ccccc3)c(C)[nH]c(=S)c2C#N)cc1 | 7 | -40 | -9 | 94* | 0 | 84* | 71*
Cc1ccc(C)c(N(C)S(=O)(=O)c2ccc3c(c2)oc(=O)n3C)c1 | 8 | -7 | -6 | 4 | 0 | nt | nt
S=c1nc(COc2ccccc2)[nH]c2ccccc12 | -4 | -9 | -85 | 31* | -20 | 5 | 13
CCN(CC)CCN(C(=O)c1ccc2c(c1)CCCC2)c1nc2ccc(C)cc2s1 | -13 | -8 | -31 | 4 | 1 | nt | nt
Cc1cc(Br)c2nc3c(c(C(=O)O)c2c1)CCCCC3 | -11 | -1 | 19 | 48* | 0 | 60* | 60*
COC(=O)c1ccc(C2C(C(=O)c3cc4ccccc4o3)=C(O)C(=O)N2c2cc(C)on2)cc1 (stereo not drawn) | -17 | 7 | -9 | 23* | 0 | 32* | 27*
C=CCn1c(NS(=O)(=O)c2ccccc2)c(S(=O)(=O)c2ccc(C)cc2)c2nc3ccccc3nc21 | 20 | -173 | 12 | 44* | 0 | 10 | 88*
